These results are taken from article PMC3129977 (ACS chemical neuroscience, 2011).

Assay [1] addresses T1, aggregated Aβ42 peptides (Homo sapiens, UniProt P05067). Description: Fluorescence studies with aggregated Aβ peptides. The class given is binding.
For assay [2], the target named is Aβ plaques in brain sections from an AD patient (Homo sapiens, UniProt P05067). Description: Staining of frozen human brain tissue sections. To be noted: 60 μM probe in PBS, 30 min. The method, boiled down:
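Frozen AD brain sections were dried for 1 h, passed through 100%, 95% and 70% ethanol (5 min each), rinsed in water, and equilibrated 15 min in PBS. Probe was diluted 1:50 from 3 mM PBS stock to 60 μM final and applied for 30 min at room temperature. Sections were PBS-washed, coverslipped and imaged by epifluorescence. Plaque/background intensity was normalized to a reference probe, as mean ± SD, n = 10 measurements per probe.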

For assay [3], the target named is T1, aggregated Aβ42 peptides. The conditions noted are these: earlier report; cited from earlier work.
[4] abbreviates: free probe 4 μM, 5% DMSO in nanopure water, before mixing with aggregated Aβ42.
Setting [5] is: probe 4 μM after mixing with aggregated Aβ42 (5 μM).

T1 sequence (P05067 672-713 limits assumed): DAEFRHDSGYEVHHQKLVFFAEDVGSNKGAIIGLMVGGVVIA
Aβ plaques in brain sections from an AD patient, sequence (P05067 672-711 limits assumed): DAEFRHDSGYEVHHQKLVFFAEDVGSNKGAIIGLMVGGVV

As to `COCCOCCOCCOC(=O)/C(C#N)=C/c1ccc2cc(N3CCCCC3)ccc2c1` [Compound 6], in assay [1] (setting [4]), the Em. max before is on record as 590 nm and the Exc. max before is 415 nm. For the same compound, in assay [1] (setting [5]), the Em. max after was 545 nm and the Exc. max after amounted to 410 nm. Also, the “Fold increase in emission intensity upon association with aggregated Aβ42” value in assay [1] (probe 4 μM, aggregated Aβ42 5 μM) came out at 7.7 fold. In assay [2], the “Fluorescence contrast between plaques and surrounding tissue” value is on record as “weaker observed contrast”; the “Staining of Aβ plaques” value was “stained”. Further, in assay [3], the “Fluorescence change upon binding to Aβ fibrils” value is “large increase in fluorescence intensity”.
